Test results taken from ChEMBL document CHEMBL4422635, “Structure-Based Discovery of a Subtype-Selective Inhibitor Targeting a Transient Receptor Potential Vanilloid Channel” (J Med Chem, 2019).
Residue numbers refer to the chain shown, from its start. The source made the active and inactive calls. The rule behind the calls is not given here.

Experiments:
Type in all cases: cell-based
Homo sapiens = species on record: Homo sapiens; assay: Inhibition of LPA-induced TRPV2/LPAR1 mediated cell migration in human PC3M cells at 20 uM after 24 hrs by transwell migration assay
[1] = system: T1, Transient receptor potential cation channel subfamily V member 2 (Mus musculus), Q9WTR1 [F467S]; assay: Antagonist activity at mouse TRPV2 F467S mutant expressed in HEK293T cells assessed as inhibition of 2-APB evoked currents at 0.3 to 3 uM by whole-cell patch clamp assay
T1 sequence (whole entry): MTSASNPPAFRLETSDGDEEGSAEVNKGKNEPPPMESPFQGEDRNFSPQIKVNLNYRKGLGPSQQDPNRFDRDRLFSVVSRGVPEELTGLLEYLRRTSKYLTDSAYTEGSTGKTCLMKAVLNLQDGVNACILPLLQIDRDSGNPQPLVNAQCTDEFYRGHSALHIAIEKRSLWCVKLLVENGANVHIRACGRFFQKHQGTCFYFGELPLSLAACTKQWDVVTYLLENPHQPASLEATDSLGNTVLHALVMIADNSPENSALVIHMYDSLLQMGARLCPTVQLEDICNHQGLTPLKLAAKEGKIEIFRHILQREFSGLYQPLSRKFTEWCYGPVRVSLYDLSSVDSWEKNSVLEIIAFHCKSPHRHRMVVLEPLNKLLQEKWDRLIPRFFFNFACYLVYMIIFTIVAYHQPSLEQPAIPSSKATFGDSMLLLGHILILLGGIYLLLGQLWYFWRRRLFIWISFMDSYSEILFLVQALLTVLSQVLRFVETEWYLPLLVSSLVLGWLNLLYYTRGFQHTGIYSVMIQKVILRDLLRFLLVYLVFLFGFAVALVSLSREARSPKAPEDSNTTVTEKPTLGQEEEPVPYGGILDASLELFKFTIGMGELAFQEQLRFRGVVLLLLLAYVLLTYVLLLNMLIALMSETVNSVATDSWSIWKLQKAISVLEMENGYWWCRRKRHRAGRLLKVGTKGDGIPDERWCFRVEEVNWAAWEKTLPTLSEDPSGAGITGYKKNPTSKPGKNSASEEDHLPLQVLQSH
Procedure, shortened: (§1)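 Whole-cell voltage clamp of transiently transfected HEK293T cells co-expressing GFP, recorded 36-96 h post-transfection. Hold -60 mV; pipettes 3-7 MΩ. Bath 165 mM NaCl, 10 mM HEPES pH 7.3; pipette 140 mM KCl, 10 mM HEPES pH 7.3. Room temperature (~25 °C). IC50 from Hill fits of I/I0, the current ratio after vs before inhibitor; mean ± SEM.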

[2] = system: Transient receptor potential cation channel subfamily V member 1 (Mus musculus), Q704Y3 [S513F,T551L]; assay: Antagonist activity at mouse TRPV1 S513F/T551L double mutant expressed in HEK293T cells assessed as inhibition of 2-APB evoked currents at 0.3 to 10 uM at -60 mV holding potential by whole-cell patch clamp assay; procedure, shortened: as §1
[3] = system: T1, Transient receptor potential cation channel subfamily V member 2 (Mus musculus), Q9WTR1 [F467S]; assay: Antagonist activity at mouse TRPV2 F467S mutant expressed in HEK293T cells assessed as inhibition of 2-APB evoked currents at -60 mV holding potential by whole-cell patch clamp assay; procedure, shortened: as §1
[4] = system: Transient receptor potential cation channel subfamily V member 1 (Mus musculus), Q704Y3 [S513F]; assay: Antagonist activity at mouse TRPV1 S513F mutant expressed in HEK293T cells assessed as inhibition of 2-APB evoked currents at 0.3 to 10 uM at -60 mV holding potential by whole-cell patch clamp assay; procedure, shortened: as §1
PC-3M = assay: Cytotoxicity against human PC3M cells assessed as reduction in cell viability up to 20 uM after 48 hrs by SRB assay
Procedure, shortened: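 PC-3M cells kept in RPMI 1640 with 10% FBS at 37 °C, 5% CO2.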

[5] = system: T2, Transient receptor potential cation channel subfamily V member 2 (Mus musculus), Q9WTR1 [L505T]; assay: Antagonist activity at mouse TRPV2 L505T mutant expressed in HEK293T cells assessed as inhibition of 2-APB evoked currents at -60 mV holding potential by whole-cell patch clamp assay; procedure, shortened: as §1
T2 sequence (whole entry): T1 sequence (whole entry) with S467F, L505T

[6] = target: Transient receptor potential cation channel subfamily V member 4 (Mus musculus) (UniProt Q9EPK8); assay: Antagonist activity at mouse TRPV4 expressed in HEK293T cells assessed as inhibition of GSK-1016790A evoked currents at 3 to 10 uM -60 mV holding potential by whole-cell patch clamp assay; procedure, shortened: as §1
Chain of Transient receptor potential cation channel subfamily V member 4 (Mus musculus) (Q9EPK8 whole entry): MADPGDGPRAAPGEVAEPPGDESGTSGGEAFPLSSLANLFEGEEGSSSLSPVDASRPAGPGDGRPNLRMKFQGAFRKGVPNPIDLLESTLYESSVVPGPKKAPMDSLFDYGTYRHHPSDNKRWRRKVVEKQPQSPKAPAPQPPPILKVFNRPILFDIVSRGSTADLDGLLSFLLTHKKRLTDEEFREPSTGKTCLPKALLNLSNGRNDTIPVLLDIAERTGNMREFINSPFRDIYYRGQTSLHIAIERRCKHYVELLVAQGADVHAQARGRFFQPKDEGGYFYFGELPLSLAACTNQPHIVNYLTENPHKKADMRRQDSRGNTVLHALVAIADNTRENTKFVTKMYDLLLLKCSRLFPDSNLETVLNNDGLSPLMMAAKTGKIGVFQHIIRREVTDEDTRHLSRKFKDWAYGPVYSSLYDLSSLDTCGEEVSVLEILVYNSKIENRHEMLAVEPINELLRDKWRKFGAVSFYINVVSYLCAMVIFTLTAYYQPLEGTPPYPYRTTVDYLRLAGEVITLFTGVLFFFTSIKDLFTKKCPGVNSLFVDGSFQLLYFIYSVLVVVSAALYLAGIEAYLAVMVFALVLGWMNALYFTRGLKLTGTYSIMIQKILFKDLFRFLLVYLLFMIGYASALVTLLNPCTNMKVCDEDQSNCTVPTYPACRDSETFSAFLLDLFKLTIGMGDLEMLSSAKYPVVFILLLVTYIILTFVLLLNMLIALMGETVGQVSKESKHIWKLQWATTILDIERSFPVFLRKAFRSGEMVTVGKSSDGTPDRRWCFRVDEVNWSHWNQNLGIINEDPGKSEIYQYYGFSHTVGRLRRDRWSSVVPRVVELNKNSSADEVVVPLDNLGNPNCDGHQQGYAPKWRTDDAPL

Chain of Transient receptor potential cation channel subfamily V member 1 (Mus musculus), Q704Y3 [S513F,T551L] (Q704Y3 whole entry S513F/T551L): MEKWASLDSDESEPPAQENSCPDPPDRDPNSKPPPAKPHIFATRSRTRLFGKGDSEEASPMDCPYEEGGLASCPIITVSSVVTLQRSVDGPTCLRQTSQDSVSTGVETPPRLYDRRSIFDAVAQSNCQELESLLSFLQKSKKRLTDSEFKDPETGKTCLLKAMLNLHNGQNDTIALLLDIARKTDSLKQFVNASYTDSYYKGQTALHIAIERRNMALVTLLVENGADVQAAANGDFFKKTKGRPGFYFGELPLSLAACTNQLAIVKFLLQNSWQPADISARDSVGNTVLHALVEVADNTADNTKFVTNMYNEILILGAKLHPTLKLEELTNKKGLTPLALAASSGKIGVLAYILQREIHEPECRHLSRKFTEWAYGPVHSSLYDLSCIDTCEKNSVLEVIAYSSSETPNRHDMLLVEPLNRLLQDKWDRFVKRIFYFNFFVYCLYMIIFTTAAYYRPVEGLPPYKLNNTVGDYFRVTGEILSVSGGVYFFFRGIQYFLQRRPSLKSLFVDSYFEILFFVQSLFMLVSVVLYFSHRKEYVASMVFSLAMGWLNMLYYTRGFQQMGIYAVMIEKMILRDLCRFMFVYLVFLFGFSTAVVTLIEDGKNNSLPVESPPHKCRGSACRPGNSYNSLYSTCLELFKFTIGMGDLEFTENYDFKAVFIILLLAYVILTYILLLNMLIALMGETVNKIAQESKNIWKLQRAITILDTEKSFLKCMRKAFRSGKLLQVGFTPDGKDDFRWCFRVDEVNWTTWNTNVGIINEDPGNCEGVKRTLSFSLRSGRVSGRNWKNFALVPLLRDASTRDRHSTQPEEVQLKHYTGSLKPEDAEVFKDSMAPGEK
Chain of Transient receptor potential cation channel subfamily V member 1 (Mus musculus), Q704Y3 [S513F] (Q704Y3 whole entry S513F): as the sequence (Q704Y3 whole entry S513F/T551L) above, with L551T counted along it

CCCN(C)c1cc(C(F)(F)F)nc(SCCC(=O)NCc2ccco2)n1
inhibition (Homo sapiens): Active | inhibition [1]: inactive | inhibition [2]: Active | inhibition [3]: inactive | inhibition [4]: inactive | Activity (PC-3M): Non-Toxic | inhibition [5]: inactive | inhibition [6]: inactive
